Experimental data from ChEMBL document CHEMBL1121412, “Synthesis and anticancer activity of nitrosourea derivatives of phensuximide” (1980).

Legend:
Mus musculus [1] = assay: Toxicity against mouse L1210 Leukemia as number of animals survived/number of animals treated at the Optimal dose of 200 mg/kg; 6/6, dose range ip 200-12.5 mg/kg.; format: functional; details: route intraperitoneal
Mus musculus [2] = assay: Animal weight difference at the Optimal dose of 100 mg/kg against mouse L1210 Leukemia; dose range ip 200-12.5 mg/kg; format: functional; details: route intraperitoneal
Mus musculus [3] = assay: Tested for cures, represents a 30-day survival, ratio of treated and control was reported; dose range ip 200-12.5 mg/kg; format: functional
Mus musculus [4] = assay: Animal weight difference at the Optimal dose of 16.0 mg/kg against Ependymoblastoma Tumor; dose range 16-2 mg/kg
Mus musculus [5] = assay: Toxicity against Ependymoblastoma Tumor number of animals survived/number of animals treated at the Optimal dose of 16.0 mg/kg; dose range 16-2 mg/kg
Mus musculus [6] = assay: Tested for cures, represents a 30-day survival, ratio of treated and control against Ependymoblastoma Tumor was reported; dose range 16-2 mg/kg; format: functional
How it was run: (§1)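 Mouse ependymoblastoma implanted intracerebrally to test CNS antitumour activity. Groups of 10 mice were dosed on days 1-5 over the stated dose range. Toxicity is scored as survivors on day 5 after the first injection. Activity is given as % T/C at the optimum dose, and a cure is defined as 30-day survival.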

Mus musculus [7] = assay: Toxicity against mouse L1210 Leukemia as number of animals survived/number of animals treated at the Optimal dose of 100 mg/kg; 6/6, dose range ip 200-12.5 mg/kg; format: functional; details: route intraperitoneal
Mus musculus [8] = assay: Animal weight difference at the Optimal dose of 50 mg/kg against mouse L1210 Leukemia; dose range ip 400-12.5 mg/kg.; details: route intraperitoneal
Mus musculus [9] = assay: Toxicity against mouse L1210 Leukemia as number of animals survived/number of animals treated at the Optimal dose of 50 mg/kg; 6/6, dose range ip 400-12.5 mg/kg.; format: functional; details: route intraperitoneal
Mus musculus [10] = assay: Tested for cures, represents a 30-day survival, ratio of treated and control was reported; dose range ip 400-12.5 mg/kg.; format: functional
Mus musculus [11] = assay: Animal weight difference at the Optimal dose of 200 mg/kg against mouse L1210 Leukemia; dose range ip 400-12.5 mg/kg; format: functional; details: route intraperitoneal
Mus musculus [12] = assay: Toxicity against mouse L1210 Leukemia as number of animals survived/number of animals treated at the Optimal dose of 200 mg/kg; 5/6, dose range ip 400-12.5 mg/kg.; format: functional; details: route intraperitoneal
[13] = system: L1210 leukemia (Mus musculus); assay: Tested for cures, represents a 30-day survival, ratio of treated and control against L1210 leukemia was reported; dose range ip 400-12.5 mg/kg
Mus musculus [14] = assay: Tested for cures, represents a 30-day survival, ratio of treated and control was reported; dose range ip 50-6.25 mg/kg; format: functional
Mus musculus [15] = assay: Tested for cures, represents a 30-day survival, ratio of treated and control against Ependymoblastoma Tumor was reported; dose range 12-0.75 mg/kg; format: functional; how it was run: as §1
Mus musculus [16] = assay: Animal weight difference at the Optimal dose of 25 mg/kg against mouse L1210 Leukemia; dose range ip 50-6.25 mg/kg; details: route intraperitoneal
Mus musculus [17] = assay: Toxicity against mouse L1210 Leukemia as number of animals survived/number of animals treated at the Optimal dose of 25 mg/kg; 6/6, dose range ip 50-6.25 mg/kg.; details: route intraperitoneal
Mus musculus [18] = assay: Animal weight difference at the Optimal dose of 12.0 mg/kg against Ependymoblastoma Tumor; dose range 12-0.75 mg/kg; format: functional
Mus musculus [19] = assay: Toxicity against Ependymoblastoma Tumor number of animals survived/number of animals treated at the Optimal dose of 12.0 mg/kg; dose range 12-0.75 mg/kg; format: functional; how it was run: as §1

CCN(N=O)C(=O)Nc1ccc(C2CC(=O)N(C)C2=O)cc1 (stereo unspecified)
Ratio (Mus musculus [1]): 6
T-C (Mus musculus [2]): -3.8 g
T/C (Mus musculus [3]): 126%

O=NN(CCCl)C(=O)NCCCl [CARMUSTINE]
T-C (Mus musculus [4]): -3.4 g
Ratio (Mus musculus [5]): 10
T/C (Mus musculus [6]): 300%

CN(N=O)C(=O)Nc1ccc(C2CC(=O)N(C)C2=O)cc1 (stereo unspecified)
T-C (Mus musculus [2]): -1.2 g
Ratio (Mus musculus [7]): 6
T/C (Mus musculus [3]): 127%

CCCN(N=O)C(=O)Nc1ccc(C2CC(=O)N(C)C2=O)cc1 (stereo unspecified)
T-C (Mus musculus [8]): 0.8 g
Ratio (Mus musculus [9]): 6
T/C (Mus musculus [10]): 109%

CCCCN(N=O)C(=O)Nc1ccc(C2CC(=O)N(C)C2=O)cc1 (stereo unspecified)
T-C (Mus musculus [11]): -2.8 g
Ratio (Mus musculus [12]): 5
T/C [13]: 120%

CN1C(=O)CC(c2ccc(NC(=O)N(CCCl)N=O)cc2)C1=O (stereo unspecified)
T/C (Mus musculus [14]): 196%
T/C (Mus musculus [15]): 240%
T-C (Mus musculus [16]): -4.6 g
Ratio (Mus musculus [17]): 6
T-C (Mus musculus [18]): -3.8 g
Ratio (Mus musculus [19]): 9
